Assay results: PMC5777231 (Nature, 2017)

Key:
GLUTag cells = test: GLP-1 release from GLUTag cells; assay type: cell-based, murine; conditions: equimolar concentrations, 2 hours
In short: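 Murine enteroendocrine GLUTag cells were grown in low-glucose GlutaMAX DMEM with 10% FBS and 1% Pen/Strep, then plated at 50,000 cells/well overnight. Cells were washed twice and preincubated 30 min in Krebs buffer with DPP4 inhibitor. Compounds from 10 mM DMSO stocks were added at 1 µM and 100 µM for 2 h, with DMSO as control. Clarified supernatant was assayed by active GLP-1 immunoassay. Two independent experiments gave 4–6 wells per condition, analysed by ANOVA.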

G2A (GPR132) = target: T1, G2A (GPR132) (Homo sapiens, UniProt Q9UNW8); test: β-arrestin cell-based orphan GPCR agonist assay
T1 sequence (Q9UNW8 1-380): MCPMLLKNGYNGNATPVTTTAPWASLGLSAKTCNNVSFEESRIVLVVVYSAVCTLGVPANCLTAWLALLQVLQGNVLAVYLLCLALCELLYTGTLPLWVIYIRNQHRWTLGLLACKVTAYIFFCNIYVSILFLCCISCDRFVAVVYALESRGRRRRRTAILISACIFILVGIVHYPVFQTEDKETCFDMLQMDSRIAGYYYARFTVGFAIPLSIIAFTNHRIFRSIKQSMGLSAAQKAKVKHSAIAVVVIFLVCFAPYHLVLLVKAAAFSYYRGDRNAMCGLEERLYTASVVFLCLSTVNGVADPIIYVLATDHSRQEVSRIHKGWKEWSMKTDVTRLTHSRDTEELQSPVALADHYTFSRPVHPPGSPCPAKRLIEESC
In short: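 Orphan GPCR panel, DiscoveRx β-arrestin recruitment format, agonist mode. Test compound was screened at 10 µM in singlicate. Follow-up dose-response curves were run in duplicate per dose, and EC50 was derived from them.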

[1] = target: T2, sphingosine-1-phosphate receptor 4 (S1PR4) (Homo sapiens, UniProt O95977); test: β-arrestin cell-based GPCR agonist assay; conditions: for activation of / interaction with S1PR4 (in words): GPCR screen
T2 sequence (O95977 1-384): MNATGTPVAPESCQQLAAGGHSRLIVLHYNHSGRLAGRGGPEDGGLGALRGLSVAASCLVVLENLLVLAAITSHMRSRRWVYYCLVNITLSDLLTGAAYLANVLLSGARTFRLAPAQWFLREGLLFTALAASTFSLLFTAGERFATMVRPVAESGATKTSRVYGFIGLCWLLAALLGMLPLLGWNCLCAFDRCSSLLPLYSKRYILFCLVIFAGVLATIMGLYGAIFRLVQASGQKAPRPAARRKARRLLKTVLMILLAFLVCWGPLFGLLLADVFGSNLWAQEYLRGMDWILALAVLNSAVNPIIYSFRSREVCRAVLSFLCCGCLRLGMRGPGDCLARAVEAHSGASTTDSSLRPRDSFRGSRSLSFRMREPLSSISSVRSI

S1PR3 = S1PR3 (Homo sapiens, UniProt Q99500); test: β-arrestin GPCR agonist screen, S1PR3; assay type: cell-based; conditions: 10 µM ligand
In short: (§1)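 Cell-based β-arrestin recruitment screen, run by a contract lab, at 10 µM ligand in agonist and antagonist modes across 168 GPCRs with known ligands plus 72 orphan GPCRs. Test compounds were bacterial N-acyl amides, taking the most abundant analog of each family from heterologous E. coli expression. Synthetic N-acyl amides were screened the same way.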

S1PR1 = S1PR1 (Homo sapiens, UniProt P21453); test: β-arrestin GPCR agonist screen, S1PR1; assay type: cell-based; conditions: 10 µM ligand
In short: as §1

S1PR2 = S1PR2 (Homo sapiens, UniProt O95136); test: β-arrestin GPCR agonist screen, S1PR2; assay type: cell-based; conditions: 10 µM ligand
In short: as §1

GPR119 = target: T3, GPR119 (Homo sapiens, UniProt Q8TDV5); test: cAMP secondary assay in ACTOne HEK293 cells transfected with GPR119; assay type: cell-based; conditions: HEK293 cells stably transfected with GPR119 vs not transfected; GPR119 dependent
T3 sequence (Q8TDV5 1-335): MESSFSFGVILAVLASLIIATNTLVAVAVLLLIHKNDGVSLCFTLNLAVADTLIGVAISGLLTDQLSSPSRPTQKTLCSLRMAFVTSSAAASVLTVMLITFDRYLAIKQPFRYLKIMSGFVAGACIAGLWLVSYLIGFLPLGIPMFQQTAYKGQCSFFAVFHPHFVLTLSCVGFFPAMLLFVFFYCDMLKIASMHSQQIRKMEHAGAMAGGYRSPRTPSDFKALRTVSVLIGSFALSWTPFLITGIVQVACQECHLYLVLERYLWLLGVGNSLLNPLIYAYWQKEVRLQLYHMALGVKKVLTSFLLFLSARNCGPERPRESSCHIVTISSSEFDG
In short: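 Orthogonal cAMP read-out used live ACTOne HEK293 cells, which carry a cAMP-sensitive ion channel, read with a membrane potential dye kit. GPR119-transfected cells were compared with parental untransfected cells. Each was exposed to equimolar ligand concentrations, with the endogenous ligand and an ADORA2B agonist as parental-line cAMP control. Relative fluorescence intensity was taken against background. Points were in quadruplicate, SD shown, and EC50 was derived.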

[2] = mice, intravenous delivery; cited from earlier work

S1PR3, sequence (Q99500 whole entry): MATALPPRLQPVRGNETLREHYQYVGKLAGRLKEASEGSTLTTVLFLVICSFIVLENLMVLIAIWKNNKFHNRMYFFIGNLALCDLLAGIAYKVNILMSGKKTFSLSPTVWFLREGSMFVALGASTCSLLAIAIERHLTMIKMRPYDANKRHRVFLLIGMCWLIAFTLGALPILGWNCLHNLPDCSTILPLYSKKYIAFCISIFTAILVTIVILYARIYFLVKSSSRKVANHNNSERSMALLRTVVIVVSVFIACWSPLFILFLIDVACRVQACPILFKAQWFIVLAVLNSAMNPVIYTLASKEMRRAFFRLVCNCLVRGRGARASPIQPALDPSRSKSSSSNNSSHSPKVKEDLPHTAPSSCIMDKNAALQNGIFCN
S1PR2, sequence (O95136 whole entry): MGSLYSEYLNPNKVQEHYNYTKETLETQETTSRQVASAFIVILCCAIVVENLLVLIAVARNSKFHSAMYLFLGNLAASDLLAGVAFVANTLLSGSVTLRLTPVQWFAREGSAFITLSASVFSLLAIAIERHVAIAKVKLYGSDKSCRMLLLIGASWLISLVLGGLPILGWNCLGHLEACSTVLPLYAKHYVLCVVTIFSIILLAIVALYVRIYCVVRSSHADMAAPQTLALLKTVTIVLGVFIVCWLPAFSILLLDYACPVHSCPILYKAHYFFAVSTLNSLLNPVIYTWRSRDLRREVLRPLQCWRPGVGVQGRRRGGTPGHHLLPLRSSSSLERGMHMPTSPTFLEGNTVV
S1PR1, sequence (P21453 whole entry): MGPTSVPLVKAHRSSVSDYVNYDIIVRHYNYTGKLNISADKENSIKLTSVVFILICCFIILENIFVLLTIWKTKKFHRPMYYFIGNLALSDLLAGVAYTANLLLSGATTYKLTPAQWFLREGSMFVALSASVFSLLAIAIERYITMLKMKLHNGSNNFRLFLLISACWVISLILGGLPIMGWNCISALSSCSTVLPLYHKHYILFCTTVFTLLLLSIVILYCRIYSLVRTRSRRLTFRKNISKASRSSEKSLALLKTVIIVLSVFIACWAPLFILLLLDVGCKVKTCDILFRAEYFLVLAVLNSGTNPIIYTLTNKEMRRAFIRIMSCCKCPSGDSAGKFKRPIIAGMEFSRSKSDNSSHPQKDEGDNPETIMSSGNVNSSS

CCCCCCCC/C=C\CCCCCCCC(=O)OC(CO)CO [2-OG, 2-oleoyl glycerol]
GLP-1 secretion (GLUTag cells): to the same magnitude

CCCCCCCCCCCCCC(O)CC(=O)NCC(=O)O (stereo not shown) [N-3-hydroxypalmitoyl glycine]
activation of G2A (in words) (G2A (GPR132)): activate

CCCCCCCCCCCCCC(O)CC(=O)N[C@@H](CCCCN)C(=O)O (stereo partly shown) [N-3-hydroxypalmitoyl lysine]
activation of / interaction with S1PR4 (in words) [1]: interact

CCCCCCCCCCCCCC(O)CC(=O)N[C@@H](CCCN)C(=O)O (stereo partly shown) [N-3-hydroxypalmitoyl ornithine]
activation of S1PR3 (S1PR3): did not activate | EC50 [1]: 32 µM | activation of / interaction with S1PR4 (in words) [1]: interact | activation of S1PR1 (S1PR1): did not activate | activation of S1PR2 (S1PR2): did not activate

CCCCCCCCCCCCCCCC(=O)N[C@@H](C)C(=O)O [N-palmitoyl alanine]
activation of G2A (in words) (G2A (GPR132)): activate

CCCCCCCC/C=C\CCCCCCCC(=O)NCCO [OEA, oleoylethanolamide]
GLP-1 secretion (GLUTag cells): to the same magnitude | cellular cAMP concentration (in words) (GPR119): increased | blood glucose in OGTT [2]: fails to lower blood glucose

CCCCCCCCCCCCC/C=C/[C@@H](O)[C@@H](N)COP(=O)(O)O [S1P, sphingosine-1-phosphate]
activation of S1PR3 (S1PR3): activates | activation of / interaction with S1PR4 (in words) [1]: activates | activation of S1PR1 (S1PR1): activates | activation of S1PR2 (S1PR2): activates
